ChEMBL document CHEMBL5260793, “Novel pyrazolo[3,4-d]pyrimidine with 4-(1H-benzimidazol-2-yl)-phenylamine as broad spectrum anticancer agents: Synthesis, cell based assay, topoisomerase inhibition, DNA intercalation and bovine serum albumin studies” (Eur J Med Chem, 2017)
The source made the active and inactive calls. The rule behind the calls is not given here.

Legend:
[1] = test system: Panel melanoma (Carcinoma cell lines); assay: Anticancer activity against human Panel melanoma (Carcinoma cell lines) assessed as lethality incubated for 48 hrs by Sulphorhodamine B assay; format: functional
[2] = test system: Panel leukemia (Carcinoma cell lines); assay: Anticancer activity against human Panel leukemia (Carcinoma cell lines) assessed as lethality incubated for 48 hrs by Sulphorhodamine B assay; format: functional
Albumin = Albumin (Bos taurus, UniProt P02769); assay: Binding affinity to bovine serum albumin assessed as decrease in fluorescence intensity at pH 7.4 at 0 to 30 uM by fluorescence quenching method; settings: cattle
[3] = test system: Panel colon (Carcinoma cell lines); assay: Anticancer activity against human Panel colon (Carcinoma cell lines) assessed as total growth inhibition incubated for 48 hrs by Sulphorhodamine B assay; format: functional
Summary of the method: (§1)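 NCI-60 five-dose screen. Cells in RPMI 1640 with 5% FBS and 2 mM L-glutamine were plated at 5,000–40,000 cells/well and held 24 h before dosing. Compounds came from DMSO stocks and were given at five concentrations (10-fold or ½-log dilutions) for 48 h at 37 °C. Adherent cells were TCA-fixed and stained with SRB; A515 was read. GI50 was set from growth = 50% and TGI from Ti = Tz, using Tz/C/Ti.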

[4] = test system: Panel breast (Carcinoma cell lines); assay: Anticancer activity against human Panel breast (Carcinoma cell lines) assessed as lethality incubated for 48 hrs by Sulphorhodamine B assay; format: functional; settings: read-out: LC50 (the source's name)
[5] = test system: Panel leukemia (Carcinoma cell lines); assay: Anticancer activity against human Panel leukemia (Carcinoma cell lines) assessed as total growth inhibition incubated for 48 hrs by Sulphorhodamine B assay; format: functional
[6] = test system: Panel ovarian (Carcinoma cell lines); assay: Anticancer activity against human Panel ovarian (Carcinoma cell lines) assessed as cell growth inhibition incubated for 48 hrs by Sulphorhodamine B assay; format: functional; summary of the method: as §1
[7] = biological target: DNA topoisomerase 2-alpha (Homo sapiens) (UniProt P11388); assay: Inhibition of human DNA topoisomerase II-alpha mediated supercoiled pHOT1 plasmid DNA relaxation at 100 uM incubated for 30 mins by ethidium bromide staining based agarose gel electrophoresis analysis
Summary of the method: (§2)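 Reaction buffer: 50 mM Tris-Cl pH 8.0, 120 mM KCl, 10 mM MgCl2, 0.5 mM ATP, 0.5 mM DTT. Each reaction held 500 ng supercoiled pHOT1 and 1 U human Topo IIα, with compound at 10–100 μM, for 30 min at 37 °C. Reactions were stopped with glycerol/EDTA/bromophenol blue, run on 1% agarose in TBE, and stained with ethidium bromide. Etoposide 25 μM was the positive control.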

Calf thymus DNA [8] = assay: Displacement of Ethidium bromide from calf thymus DNA/EtBr complex assessed as decrease in fluorescent intensity by fluorescence based EtBr-displacement assay; format: nucleic-acid assay; settings: Bos taurus
Summary of the method: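 ct-DNA (0–20 μM) was pre-mixed with ethidium bromide, diluted from a 1 mM stock. Compound was then added in 2 μM steps up to 50 μM, with mixing after each addition. Emission was recorded with excitation at 480 nm.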

[9] = test system: Panel breast (Carcinoma cell lines); assay: Anticancer activity against human Panel breast (Carcinoma cell lines) assessed as total growth inhibition incubated for 48 hrs by Sulphorhodamine B assay; format: functional; summary of the method: as §1
[10] = Anticancer activity against human Non-small cell lung cancer cell line assessed as cell growth inhibition incubated for 48 hrs by Sulphorhodamine B assay; format: functional; summary of the method: as §1
[11] = test system: Panel renal (Carcinoma cell lines); assay: Anticancer activity against human Panel renal (Carcinoma cell lines) assessed as cell growth inhibition incubated for 48 hrs by Sulphorhodamine B assay; format: functional; summary of the method: as §1
[12] = test system: Panel colon (Carcinoma cell lines); assay: Anticancer activity against human Panel colon (Carcinoma cell lines) assessed as cell growth inhibition incubated for 48 hrs by Sulphorhodamine B assay; format: functional; summary of the method: as §1
[13] = test system: Panel renal (Carcinoma cell lines); assay: Anticancer activity against human Panel renal (Carcinoma cell lines) assessed as lethality incubated for 48 hrs by Sulphorhodamine B assay; format: functional
[14] = test system: Panel renal (Carcinoma cell lines); assay: Anticancer activity against human Panel renal (Carcinoma cell lines) assessed as total growth inhibition incubated for 48 hrs by Sulphorhodamine B assay; format: functional
[15] = Anticancer activity against human Non-small cell lung cancer cell line assessed as lethality incubated for 48 hrs by Sulphorhodamine B assay; format: functional
Calf thymus DNA [16] = assay: Binding affinity to calf thymus DNA assessed as maximum absorption wavelength shift at pH 7.4 at 10 uM by UV-vis absorption spectroscopy; format: nucleic-acid assay; settings: Bos taurus
Summary of the method: (§3)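 Absorption titration at 300 K in a 1 cm cell, background subtracted. Compound was fixed (10 μM per legend; 20 μM in methods) with ct-DNA added up to 15–20 μM in 10 mM phosphate buffer, pH 7.4 (A260/A280 1.82). A buffer-addition control was run. K was taken from the 1/(Af−Aobs) vs 1/[DNA] fit.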

[17] = test system: Panel CNS (Carcinoma cell lines); assay: Anticancer activity against human Panel CNS (Carcinoma cell lines) assessed as cell growth inhibition incubated for 48 hrs by Sulphorhodamine B assay; format: functional; summary of the method: as §1
[18] = test system: Panel ovarian (Carcinoma cell lines); assay: Anticancer activity against human Panel ovarian (Carcinoma cell lines) assessed as total growth inhibition incubated for 48 hrs by Sulphorhodamine B assay; format: functional
[19] = test system: Panel melanoma (Carcinoma cell lines); assay: Anticancer activity against human Panel melanoma (Carcinoma cell lines) assessed as total growth inhibition incubated for 48 hrs by Sulphorhodamine B assay; format: functional; summary of the method: as §1
[20] = test system: Panel prostate (Carcinoma cell lines); assay: Anticancer activity against human Panel prostate (Carcinoma cell lines) assessed as total growth inhibition incubated for 48 hrs by Sulphorhodamine B assay; format: functional; summary of the method: as §1
[21] = test system: Panel breast (Carcinoma cell lines); assay: Anticancer activity against human Panel breast (Carcinoma cell lines) assessed as cell growth inhibition incubated for 48 hrs by Sulphorhodamine B assay; format: functional; summary of the method: as §1
[22] = biological target: DNA topoisomerase 2-alpha (Homo sapiens) (UniProt P11388); assay: Inhibition of human DNA topoisomerase II-alpha mediated supercoiled pHOT1 plasmid DNA relaxation at 50 uM incubated for 30 mins by ethidium bromide staining based agarose gel electrophoresis analysis; summary of the method: as §2
[23] = biological target: T1, DNA topoisomerase 1 (Homo sapiens) (UniProt P11387); assay: Inhibition of human DNA topoisomerase I mediated supercoiled pHOT1 plasmid DNA relaxation upto 100 uM incubated for 30 mins by ethidium bromide staining based agarose gel electrophoresis analysis
T1 sequence (whole entry): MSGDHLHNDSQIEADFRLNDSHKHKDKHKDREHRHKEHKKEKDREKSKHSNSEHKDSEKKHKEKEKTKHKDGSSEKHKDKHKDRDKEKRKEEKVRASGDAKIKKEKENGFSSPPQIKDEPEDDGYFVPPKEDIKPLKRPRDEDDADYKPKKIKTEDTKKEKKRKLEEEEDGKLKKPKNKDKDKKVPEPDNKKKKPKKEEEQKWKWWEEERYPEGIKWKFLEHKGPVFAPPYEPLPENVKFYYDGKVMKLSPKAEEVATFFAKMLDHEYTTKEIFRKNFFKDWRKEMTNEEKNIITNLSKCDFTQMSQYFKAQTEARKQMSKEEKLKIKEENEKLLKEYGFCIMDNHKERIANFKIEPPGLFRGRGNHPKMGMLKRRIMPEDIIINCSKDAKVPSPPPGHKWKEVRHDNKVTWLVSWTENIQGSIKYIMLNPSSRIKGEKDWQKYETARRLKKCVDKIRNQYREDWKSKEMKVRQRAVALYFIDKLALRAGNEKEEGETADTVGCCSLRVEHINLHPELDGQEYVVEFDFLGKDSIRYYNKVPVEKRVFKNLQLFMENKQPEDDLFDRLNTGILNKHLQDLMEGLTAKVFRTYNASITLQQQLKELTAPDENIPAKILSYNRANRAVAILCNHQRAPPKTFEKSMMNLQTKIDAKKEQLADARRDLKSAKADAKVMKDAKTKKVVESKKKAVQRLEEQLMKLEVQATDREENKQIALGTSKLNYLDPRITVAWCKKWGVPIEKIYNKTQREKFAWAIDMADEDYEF

[24] = test system: Panel CNS (Carcinoma cell lines); assay: Anticancer activity against human Panel CNS (Carcinoma cell lines) assessed as lethality incubated for 48 hrs by Sulphorhodamine B assay; format: functional
[25] = test system: Panel prostate (Carcinoma cell lines); assay: Anticancer activity against human Panel prostate (Carcinoma cell lines) assessed as cell growth inhibition incubated for 48 hrs by Sulphorhodamine B assay; format: functional; summary of the method: as §1
[26] = test system: Panel CNS (Carcinoma cell lines); assay: Anticancer activity against human Panel CNS (Carcinoma cell lines) assessed as total growth inhibition incubated for 48 hrs by Sulphorhodamine B assay; format: functional; summary of the method: as §1
[27] = test system: Panel ovarian (Carcinoma cell lines); assay: Anticancer activity against human Panel ovarian (Carcinoma cell lines) assessed as lethality incubated for 48 hrs by Sulphorhodamine B assay; format: functional
[28] = test system: Panel colon (Carcinoma cell lines); assay: Anticancer activity against human Panel colon (Carcinoma cell lines) assessed as lethality incubated for 48 hrs by Sulphorhodamine B assay; format: functional
[29] = Anticancer activity against human Non-small cell lung cancer cell line assessed as total growth inhibition incubated for 48 hrs by Sulphorhodamine B assay; format: functional; summary of the method: as §1
[30] = test system: Panel melanoma (Carcinoma cell lines); assay: Anticancer activity against human Panel melanoma (Carcinoma cell lines) assessed as cell growth inhibition incubated for 48 hrs by Sulphorhodamine B assay; format: functional; summary of the method: as §1
[31] = test system: Panel leukemia (Carcinoma cell lines); assay: Anticancer activity against human Panel leukemia (Carcinoma cell lines) assessed as cell growth inhibition incubated for 48 hrs by Sulphorhodamine B assay; format: functional; summary of the method: as §1
Calf thymus DNA [32] = assay: Binding affinity to calf thymus DNA assessed as hypochromicity at pH 7.4 at 10 uM by UV-vis absorption spectroscopy; format: nucleic-acid assay; settings: Bos taurus; summary of the method: as §3
[33] = biological target: DNA topoisomerase 2-alpha (Homo sapiens) (UniProt P11388); assay: Inhibition of human DNA topoisomerase II-alpha mediated supercoiled pHOT1 plasmid DNA relaxation at 75 uM incubated for 30 mins by ethidium bromide staining based agarose gel electrophoresis analysis; summary of the method: as §2
[34] = test system: Panel prostate (Carcinoma cell lines); assay: Anticancer activity against human Panel prostate (Carcinoma cell lines) assessed as lethality incubated for 48 hrs by Sulphorhodamine B assay; format: functional

Sequence of Albumin (P02769 whole entry): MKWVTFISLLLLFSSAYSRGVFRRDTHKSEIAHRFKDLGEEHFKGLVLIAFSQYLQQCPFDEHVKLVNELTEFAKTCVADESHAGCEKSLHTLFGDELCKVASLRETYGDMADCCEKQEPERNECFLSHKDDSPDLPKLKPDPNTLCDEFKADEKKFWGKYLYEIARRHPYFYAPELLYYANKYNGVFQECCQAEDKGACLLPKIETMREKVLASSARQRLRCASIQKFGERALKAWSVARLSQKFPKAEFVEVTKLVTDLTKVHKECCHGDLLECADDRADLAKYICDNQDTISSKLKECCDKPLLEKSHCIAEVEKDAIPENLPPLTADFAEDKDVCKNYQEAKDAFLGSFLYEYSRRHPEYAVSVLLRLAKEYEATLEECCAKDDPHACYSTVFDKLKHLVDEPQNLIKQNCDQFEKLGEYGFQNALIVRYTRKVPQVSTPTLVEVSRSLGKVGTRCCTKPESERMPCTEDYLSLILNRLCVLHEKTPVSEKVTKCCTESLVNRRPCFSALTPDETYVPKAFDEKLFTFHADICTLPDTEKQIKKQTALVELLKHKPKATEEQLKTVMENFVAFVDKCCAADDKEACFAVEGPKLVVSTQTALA
Sequence of DNA topoisomerase 2-alpha (Homo sapiens) (P11388 whole entry): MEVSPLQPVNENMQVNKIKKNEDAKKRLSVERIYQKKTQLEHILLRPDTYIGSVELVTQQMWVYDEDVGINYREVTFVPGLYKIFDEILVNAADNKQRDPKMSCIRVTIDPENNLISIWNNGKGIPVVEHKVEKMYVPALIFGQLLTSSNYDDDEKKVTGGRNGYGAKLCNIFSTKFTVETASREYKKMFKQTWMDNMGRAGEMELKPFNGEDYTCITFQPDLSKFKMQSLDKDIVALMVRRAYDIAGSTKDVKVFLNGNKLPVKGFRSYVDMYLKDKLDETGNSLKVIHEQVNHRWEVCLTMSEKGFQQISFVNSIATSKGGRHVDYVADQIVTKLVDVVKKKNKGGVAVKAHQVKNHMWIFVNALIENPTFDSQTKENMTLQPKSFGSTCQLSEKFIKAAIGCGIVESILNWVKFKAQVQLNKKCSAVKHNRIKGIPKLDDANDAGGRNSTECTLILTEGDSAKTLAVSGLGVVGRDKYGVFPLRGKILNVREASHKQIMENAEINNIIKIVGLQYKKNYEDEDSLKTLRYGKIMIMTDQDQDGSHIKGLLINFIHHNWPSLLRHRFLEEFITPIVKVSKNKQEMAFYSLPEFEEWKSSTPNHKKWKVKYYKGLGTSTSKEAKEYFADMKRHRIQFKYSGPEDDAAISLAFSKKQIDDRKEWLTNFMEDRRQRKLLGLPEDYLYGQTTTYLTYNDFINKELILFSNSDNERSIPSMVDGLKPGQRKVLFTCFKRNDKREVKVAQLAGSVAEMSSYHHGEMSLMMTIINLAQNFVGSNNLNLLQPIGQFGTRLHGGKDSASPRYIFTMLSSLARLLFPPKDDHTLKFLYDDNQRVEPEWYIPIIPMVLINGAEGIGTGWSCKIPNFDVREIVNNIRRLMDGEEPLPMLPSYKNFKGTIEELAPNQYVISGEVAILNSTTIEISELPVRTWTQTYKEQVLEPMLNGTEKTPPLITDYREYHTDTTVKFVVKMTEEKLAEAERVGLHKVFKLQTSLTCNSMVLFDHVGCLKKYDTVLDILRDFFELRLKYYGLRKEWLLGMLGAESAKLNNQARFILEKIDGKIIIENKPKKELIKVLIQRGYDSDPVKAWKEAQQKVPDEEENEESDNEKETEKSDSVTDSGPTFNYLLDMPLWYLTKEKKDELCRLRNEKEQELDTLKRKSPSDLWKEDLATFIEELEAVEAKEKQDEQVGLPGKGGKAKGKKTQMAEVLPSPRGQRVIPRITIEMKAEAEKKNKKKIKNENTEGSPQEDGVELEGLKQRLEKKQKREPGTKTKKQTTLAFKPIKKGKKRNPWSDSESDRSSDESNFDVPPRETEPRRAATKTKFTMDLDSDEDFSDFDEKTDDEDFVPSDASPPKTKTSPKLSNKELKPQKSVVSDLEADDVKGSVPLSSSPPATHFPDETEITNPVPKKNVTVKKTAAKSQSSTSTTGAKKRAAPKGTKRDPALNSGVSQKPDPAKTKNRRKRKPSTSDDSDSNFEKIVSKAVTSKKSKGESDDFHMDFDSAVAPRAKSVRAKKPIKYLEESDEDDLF

| SMILES | Activity (Albumin) | TGI [3] [µM] | GI50 [6] [µM] | inhibition [7] | TGI [9] [µM] | GI50 [10] [µM] | GI50 [11] [µM] | GI50 [12] [µM] | Activity (Calf thymus DNA [16]) [nm] | GI50 [17] [µM] | TGI [19] [µM] | TGI [20] [µM] | GI50 [21] [µM] | inhibition [22] | inhibition [23] | GI50 [25] [µM] | TGI [26] [µM] | TGI [29] [µM] | Activity (Calf thymus DNA [32]) | inhibition [33] | also measured |
| --- | --- | --- | --- | --- | --- | --- | --- | --- | --- | --- | --- | --- | --- | --- | --- | --- | --- | --- | --- | --- | --- |
| c1ccc2[nH]c(-c3ccc(Nc4nc(N5CCCC5)nc5[nH]ncc45)cc3)nc2c1 | Active | 5.88 | 1.1 | Active | 2.08 | 1.08 | 1.22 | 2.32 | 259 | 0.86 | 1.53 | 3.14 | 0.73 | Active | inactive | 1.37 | 2.01 | 3.17 | Active | Active | LC50 (lethal concentration 50) [1]: 4.32 µM; LC50 [2]: 31.8 µM; CC50 [4]: 6.35 µM; TGI [5]: 6.7 µM; Activity (Calf thymus DNA [8]): Active; LC50 (50% lethal concentration) [13]: 7.04 µM; TGI [14]: 2.67 µM; LC50 (lethal concentration, 50% cell kill) [15]: 11.5 µM; TGI [18]: 2.73 µM; LC50 (concentration killing 50% of cells) [24]: 4.17 µM; LC50 (concentration killing 50% of cells) [27]: 6.85 µM; LC50 (lethal concentration, 50% cell kill) [28]: 2.23 µM; GI50 [30]: 0.67 µM; GI50 [31]: 2.38 µM; LC50 [34]: 20.6 µM |
| CC[C@H](CO)Nc1nc(NCc2ccccc2)c2ncn(C(C)C)c2n1 [SELICICLIB] |  | 84.9 | 29.3 |  | 73 | 23.6 | 24.9 | 24.8 |  | 24.7 | 57.6 | 81.5 | 22.7 |  |  | 17.9 | 82.2 | 84.8 |  |  | GI50 [30]: 14.8 µM; GI50 [31]: 37.5 µM |
| c1ccc2[nH]c(-c3ccc(Nc4nc(N5CCOCC5)nc5[nH]ncc45)cc3)nc2c1 | Active |  |  | Active |  |  |  |  | 260 |  |  |  |  | Active | inactive |  |  |  | Active | Active |  |
| c1ccc(CNc2nc(Nc3ccc(-c4nc5ccccc5[nH]4)cc3)c3cn[nH]c3n2)cc1 | Active | 5.12 | 2.52 | Active | 5.85 | 2.54 | 2.3 | 2 | 264 | 2.96 | 4.29 | 9.43 | 2.04 | Active | inactive | 2.56 | 16.7 | 8.99 | Active | Active | LC50 (lethal concentration 50) [1]: 19.3 µM; LC50 [2]: > 100 µM; CC50 [4]: 46.3 µM; TGI [5]: 6.43 µM; Activity (Calf thymus DNA [8]): Active; LC50 (50% lethal concentration) [13]: 31.2 µM; TGI [14]: 6.16 µM; LC50 (lethal concentration, 50% cell kill) [15]: 55.3 µM; TGI [18]: 7.83 µM; LC50 (concentration killing 50% of cells) [24]: 28.1 µM; LC50 (concentration killing 50% of cells) [27]: 41.8 µM; LC50 (lethal concentration, 50% cell kill) [28]: 34.7 µM; GI50 [30]: 1.85 µM; GI50 [31]: 2.67 µM; LC50 [34]: 41.8 µM |
| NCCNc1nc(Nc2ccc(-c3nc4ccccc4[nH]3)cc2)c2cn[nH]c2n1 | Active |  |  | Active |  |  |  |  | 259 |  |  |  |  | Active | inactive |  |  |  | Active | Active |  |
